≈ marks a conversion by molar mass, not a printed value.
Columns and labels:
[1] = system: Streptococcus pneumoniae; assay: In vitro minimum inhibitory concentration was measured against Streptococcus pneumoniae 6301 strain; format: functional
Procedure, shortened: (§1)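 Streptococci were tested on brain heart infusion agar plus 20 units/mL catalase, Proteus on Mueller-Hinton with 3% agar, and others on Mueller-Hinton agar. Inocula were 100-fold-diluted overnight cultures, about 3 × 10^4 CFU/spot, read after overnight incubation at 36 °C.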

[2] = system: Penicillin-binding protein 3 (Escherichia coli); assay: Affinity for penicillin binding protein 3 of Escherichia coli UB1005 (DC0) was evaluated.; parameters: unit not given here
[3] = system: Staphylococcus aureus; assay: In vitro minimum inhibitory concentration was measured against Staphylococcus aureus 753 (Methicillin resistant) strain.; format: functional
[4] = target: T1, Penicillin-binding protein 1A (Escherichia coli K-12) (UniProt P02918); assay: Affinity for penicillin binding protein 1a of Escherichia coli UB1005 (DC0) was evaluated.; parameters: unit not given here
T1 sequence (whole entry): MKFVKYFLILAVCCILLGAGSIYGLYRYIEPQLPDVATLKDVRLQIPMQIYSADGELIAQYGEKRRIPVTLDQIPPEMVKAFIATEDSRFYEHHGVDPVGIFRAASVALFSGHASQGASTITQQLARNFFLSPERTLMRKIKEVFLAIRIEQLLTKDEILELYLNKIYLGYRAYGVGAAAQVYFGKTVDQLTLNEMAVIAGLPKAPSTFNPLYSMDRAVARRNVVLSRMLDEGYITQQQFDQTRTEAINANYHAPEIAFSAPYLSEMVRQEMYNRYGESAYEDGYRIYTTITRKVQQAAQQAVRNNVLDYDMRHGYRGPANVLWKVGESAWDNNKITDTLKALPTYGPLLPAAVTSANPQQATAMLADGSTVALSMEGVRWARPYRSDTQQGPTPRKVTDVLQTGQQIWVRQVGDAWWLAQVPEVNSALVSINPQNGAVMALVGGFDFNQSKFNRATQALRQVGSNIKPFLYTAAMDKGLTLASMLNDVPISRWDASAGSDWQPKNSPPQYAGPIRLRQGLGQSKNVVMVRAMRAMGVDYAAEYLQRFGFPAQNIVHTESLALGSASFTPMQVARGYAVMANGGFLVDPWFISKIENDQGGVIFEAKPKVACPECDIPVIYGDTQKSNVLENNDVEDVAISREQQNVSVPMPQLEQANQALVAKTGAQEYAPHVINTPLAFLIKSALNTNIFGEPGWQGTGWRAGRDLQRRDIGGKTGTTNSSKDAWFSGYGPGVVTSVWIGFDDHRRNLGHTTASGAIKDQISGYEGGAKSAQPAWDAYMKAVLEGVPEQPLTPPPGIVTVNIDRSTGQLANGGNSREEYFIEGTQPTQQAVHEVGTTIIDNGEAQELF
Procedure, shortened: (§2)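 Solubilised membranes from sonicated E. coli UB1005 served as the binding-protein source. Binding was read as inhibition of [14C]penicillin G binding.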

[5] = system: Enterobacter cloacae; assay: In vitro minimum inhibitory concentration was measured against Enterobacter cloacae 5699 strain.; format: functional
[6] = system: Staphylococcus aureus; assay: In vitro minimum inhibitory concentration was measured against Staphylococcus aureus 67-0 (Methicillin resistant) strain.; format: functional
[7] = system: Escherichia coli; assay: In vitro minimum inhibitory concentration was measured against Escherichia coli ATCC 25922 strain.; format: functional; procedure, shortened: as §1
[8] = system: Escherichia coli; assay: In vitro minimum inhibitory concentration was measured against Escherichia coli 257 strain.; format: functional; procedure, shortened: as §1
[9] = system: Pseudomonas aeruginosa; assay: In vitro minimum inhibitory concentration was measured against Pseudomonas aeruginosa 18S/H strain.; format: functional; procedure, shortened: as §1
[10] = system: Escherichia coli; assay: Minimum inhibitory concentration against E. coli UB1005 (DC0)
[11] = system: Escherichia coli; assay: In vitro minimum inhibitory concentration was measured against Escherichia coli TEM-1 (Beta lactamase producer) strain.; format: functional; procedure, shortened: as §1
[12] = system: Proteus vulgaris; assay: In vitro minimum inhibitory concentration was measured against Proteus vulgaris 1028BC (beta lactamase producer) strain.; format: functional; procedure, shortened: as §1
[13] = target: T2, Penicillin-binding protein 1B (Escherichia coli K-12) (UniProt P02919); assay: Affinity for penicillin binding protein 1b of Escherichia coli UB1005 (DC0) was evaluated.; parameters: unit not given here; procedure, shortened: as §2
T2 sequence (whole entry): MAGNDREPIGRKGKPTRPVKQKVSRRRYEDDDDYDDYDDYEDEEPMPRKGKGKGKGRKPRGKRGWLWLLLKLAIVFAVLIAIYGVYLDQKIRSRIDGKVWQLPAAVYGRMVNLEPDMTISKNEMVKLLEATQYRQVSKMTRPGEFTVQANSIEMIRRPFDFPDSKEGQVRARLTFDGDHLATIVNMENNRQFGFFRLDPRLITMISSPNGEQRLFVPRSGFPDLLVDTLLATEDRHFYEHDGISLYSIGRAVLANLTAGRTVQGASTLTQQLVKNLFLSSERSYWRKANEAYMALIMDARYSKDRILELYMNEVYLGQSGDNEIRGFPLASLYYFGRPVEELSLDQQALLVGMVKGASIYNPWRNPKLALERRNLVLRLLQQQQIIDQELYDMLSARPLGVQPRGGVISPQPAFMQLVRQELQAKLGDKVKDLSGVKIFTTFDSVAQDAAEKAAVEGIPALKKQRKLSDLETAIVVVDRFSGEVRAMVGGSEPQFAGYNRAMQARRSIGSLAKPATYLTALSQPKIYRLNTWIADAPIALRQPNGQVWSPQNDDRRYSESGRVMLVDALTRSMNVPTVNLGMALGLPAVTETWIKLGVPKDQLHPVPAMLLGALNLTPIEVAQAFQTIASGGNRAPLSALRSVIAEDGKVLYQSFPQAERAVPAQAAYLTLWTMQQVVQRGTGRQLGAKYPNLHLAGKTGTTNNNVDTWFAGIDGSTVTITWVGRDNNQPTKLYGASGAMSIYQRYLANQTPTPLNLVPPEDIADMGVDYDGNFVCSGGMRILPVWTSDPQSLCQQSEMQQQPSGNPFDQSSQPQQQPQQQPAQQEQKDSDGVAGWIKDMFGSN

[14] = system: Enterococcus faecalis; assay: In vitro minimum inhibitory concentration was measured against Enterococcus faecalis ATCC 29212 strain.; format: functional; procedure, shortened: as §1
[15] = system: Citrobacter freundii; assay: In vitro minimum inhibitory concentration was measured against Citrobacter freundii BS-16 (beta lactamase producer) strain.; format: functional
Procedure, shortened: (§3)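 MICs were determined by agar dilution with 2-fold dilutions giving final 128–0.0156 µg/mL, extended to 0.000977 µg/mL where needed. Streptococci were tested on brain heart infusion agar plus 20 units/mL catalase, Proteus on Mueller-Hinton with 3% agar, and others on Mueller-Hinton agar. Inocula were 100-fold-diluted overnight cultures, about 3 × 10^4 CFU/spot, read after overnight incubation at 36 °C.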

[16] = target: T3, Peptidoglycan D,D-transpeptidase MrdA (Escherichia coli K-12) (UniProt P0AD65); assay: Affinity for penicillin binding protein 2 of Escherichia coli UB1005 (DC0) was evaluated.; parameters: unit not given here; procedure, shortened: as §2
T3 sequence (whole entry): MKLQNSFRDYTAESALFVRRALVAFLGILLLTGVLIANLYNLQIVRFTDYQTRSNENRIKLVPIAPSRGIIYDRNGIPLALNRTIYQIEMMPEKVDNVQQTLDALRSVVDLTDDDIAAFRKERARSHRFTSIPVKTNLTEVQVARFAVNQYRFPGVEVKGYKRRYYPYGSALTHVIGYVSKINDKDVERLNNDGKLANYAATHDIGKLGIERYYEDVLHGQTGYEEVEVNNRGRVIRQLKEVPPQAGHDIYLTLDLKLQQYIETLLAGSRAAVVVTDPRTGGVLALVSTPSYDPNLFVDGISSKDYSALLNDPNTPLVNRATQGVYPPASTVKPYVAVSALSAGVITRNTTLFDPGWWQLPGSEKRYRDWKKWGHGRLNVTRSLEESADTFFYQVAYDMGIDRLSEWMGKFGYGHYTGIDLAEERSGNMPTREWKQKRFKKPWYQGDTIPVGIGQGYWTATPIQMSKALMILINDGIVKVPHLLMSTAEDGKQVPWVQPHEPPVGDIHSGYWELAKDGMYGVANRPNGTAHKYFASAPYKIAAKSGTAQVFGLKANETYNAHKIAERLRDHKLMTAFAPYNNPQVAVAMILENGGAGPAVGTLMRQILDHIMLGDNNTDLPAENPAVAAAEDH

[17] = system: Serratia marcescens; assay: In vitro minimum inhibitory concentration was measured against Serratia marcescens 1071(beta lactamase producer) strain.; format: functional; procedure, shortened: as §1
[18] = system: Staphylococcus aureus; assay: In vitro minimum inhibitory concentration was measured against Staphylococcus aureus smith strain.; format: functional
[19] = system: Streptococcus pyogenes; assay: In vitro minimum inhibitory concentration was measured against Streptococcus pyogenes 4 strain.; format: functional; procedure, shortened: as §1
[20] = system: Proteus mirabilis; assay: In vitro minimum inhibitory concentration was measured against Proteus mirabilis 90 strain.; format: functional; procedure, shortened: as §1
[21] = system: Micrococcus luteus; assay: In vitro minimum inhibitory concentration was measured against Micrococcus luteus ATCC 9341 strain.; format: functional; procedure, shortened: as §1
[22] = system: Escherichia coli; assay: Minimum inhibitory concentration for DC2, a permeability mutant; procedure, shortened: as §3
[23] = system: Enterobacter cloacae; assay: In vitro minimum inhibitory concentration was measured against Enterobacter cloacae p99 (beta lactamase producer) strain.; format: functional
[24] = system: Pseudomonas aeruginosa; assay: In vitro minimum inhibitory concentration was measured against Pseudomonas aeruginosa 8780 strain.; format: functional; procedure, shortened: as §1
[25] = system: Klebsiella pneumoniae; assay: In vitro minimum inhibitory concentration was measured against Klebsiella pneumoniae A strain.; format: functional; procedure, shortened: as §1

Row | SMILES | MIC [1] | Binding affinity [2] | MIC [3] | Binding affinity [4] | MIC [5] | MIC [6] | MIC [7] | MIC [8] | MIC [9] | MIC [11] | MIC [12] | Binding affinity [13] | MIC [14] | MIC [15] | Binding affinity [16] | MIC [17] | MIC [18] | MIC [19] | MIC [20] | MIC [21] | other results
1 | CC(C)(O/N=C(\C(=O)N[C@@H]1C(=O)N2C(C(=O)O)=C(CN3CCN(c4cc5c(cc4F)c(=O)c(C(=O)O)cn5C4CC4)CC3)CS[C@H]12)c1csc(N)n1)C(=O)O | 0.25 µg/mL (≈ 0.313 µM) | 2 | 8 µg/mL (≈ 10 µM) | 100 | 1 µg/mL (≈ 1.25 µM) | 16 µg/mL (≈ 20 µM) | 0.25 µg/mL (≈ 0.313 µM) | 0.25 µg/mL (≈ 0.313 µM) | 2 µg/mL (≈ 2.5 µM) | 0.5 µg/mL (≈ 0.626 µM) | 1 µg/mL (≈ 1.25 µM) | 100 | 8 µg/mL (≈ 10 µM) | 0.125 µg/mL (≈ 0.156 µM) | 100 | 1 µg/mL (≈ 1.25 µM) | 8 µg/mL (≈ 10 µM) | 0.25 µg/mL (≈ 0.313 µM) | 2 µg/mL (≈ 2.5 µM) | 2 µg/mL (≈ 2.5 µM) | MIC [10]: 4 µg/mL (≈ 5.01 µM); MIC [22]: 0.25 µg/mL (≈ 0.313 µM); MIC [23]: 0.5 µg/mL (≈ 0.626 µM); MIC [24]: 8 µg/mL (≈ 10 µM); MIC [25]: 0.5 µg/mL (≈ 0.626 µM)
2 | CO/N=C(\C(=O)N[C@@H]1C(=O)N2C(C(=O)O)=C(CN3CCNCC3)CS[C@H]12)c1csc(N)n1 | 0.063 µg/mL (≈ 0.131 µM) | 100 | > 128 µg/mL | > 100 | 0.5 µg/mL (≈ 1.04 µM) | > 128 µg/mL | 0.25 µg/mL (≈ 0.519 µM) | 0.25 µg/mL (≈ 0.519 µM) | > 128 µg/mL | 0.5 µg/mL (≈ 1.04 µM) | > 128 µg/mL | 100 | 4 µg/mL (≈ 8.31 µM) | 128 µg/mL (≈ 266 µM) | > 100 | 8 µg/mL (≈ 16.6 µM) | 4 µg/mL (≈ 8.31 µM) | 0.031 µg/mL (≈ 0.0644 µM) | 0.5 µg/mL (≈ 1.04 µM) | 0.25 µg/mL (≈ 0.519 µM) | MIC [22]: 0.25 µg/mL (≈ 0.519 µM); MIC [23]: 128 µg/mL (≈ 266 µM); MIC [24]: 64 µg/mL (≈ 133 µM); MIC [25]: 0.125 µg/mL (≈ 0.26 µM)
